Data set [1] concerns Mus musculus. The data set can be described thus: Antiinflammatory activity in Kunming mouse assessed as inhibition of xylene-induced auricle tumefaction at 0.2 mmol/kg, po qd administered prior to challenge for 5 days measured 30 mins post challenge. It is filed as functional. In outline:
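Male Kunming mice (18-22 g), ten per group, dosed once daily for 5 days at 0.2 mmol/kg; controls got 0.9% NaCl. A 7 mm filter soaked in xylene was held on the right ear for 30 s, 1 h after the last dose. Mice were killed 30 min later and 7 mm ear punches taken. Inhibition = (1 − a/b)×100%, from tumefaction degree of control and test groups.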

The subject of data set [2] is Mus musculus. The data set can be described thus: Ulcerogenic activity in Kunming mouse assessed as ulcer index at 1 mmol/kg, po measured after 4 hrs. It is filed as toxicity, organism-based. Conditions: in vivo. A digest of the protocol:
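Kunming mice of either sex (18-22 g), ten per group, fasted from food and water for 24 h. Then given 1.0 mmol/kg orally as a suspension in 1% methylcellulose. Killed at 4 h; stomachs fixed 30 min in 10% formaldehyde, opened along the greater curvature and ulcers measured under a magnifier. Ulcer index = summed lesion length (mm) per stomach averaged over 10 animals.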

Data set [3] in a line: Prodrug conversion at pH 7.4 assessed as hydrolysis up to 24 hrs by HPLC analysis. It is filed as physicochemical. Conditions: buffer, pH 7.4, 24 h. A digest of the protocol: (§1)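 Prodrugs held at 37 °C for up to 24 h in phosphate-buffered saline adjusted to pH 1.2 or pH 7.4. Samples taken at set intervals. Released parent drugs quantified by C18 HPLC with methanol/0.1% H3PO4 90:10 (pH 2.3), 25 °C, 1.0 mL/min, 254 nm. Run in triplicate.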

Data set [4] in a line: Prodrug conversion at pH 1.2 assessed as hydrolysis up to 24 hrs by HPLC analysis. Conditions: buffer, pH 1.2, 24 h. It is filed as physicochemical. A digest of the protocol: as §1
The test system of data set [5] is Hydroxyapatite. The data set can be described thus: Binding affinity to bone mineral hydroxyapatite after 30 mins by RP-HPLC analysis. A digest of the protocol:
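Each compound (10 mL, 0.1 mmol/L in water) stirred vigorously with 20, 40 or 80 mg hydroxyapatite for 30 min. Then analysed by HPLC on C18 with methanol/0.1% H3PO4 90:10 (pH 2.3), 25 °C, 1.0 mL/min, 254 nm detection. n = 3.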

The nature of data set [6]: AUC (0 to 9 hrs) in Sprague-Dawley rat at 5.26 mg/kg, po. It is filed as ADME, organism-based. Details: time < 9 hr, dose 5.26 mg/kg, route oral. The settings on record: plasma. A digest of the protocol: (§2)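 SD rats of either sex (200 ± 20 g), six per group, dosed by gastric intubation after recovery from anesthesia. Arterial blood (~0.5 mL) drawn predose and at 0.17, 0.33, 0.5, 0.75, 1, 1.5, 2, 2.5, 3, 4, 5, 7 and 9 h. Plasma separated at once by centrifugation. Rhein in plasma measured by HPLC with diode-array detection.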

Data set [7] can be described thus: Cmax in Sprague-Dawley rat at 5.26 mg/kg, po. Conditions: in vivo. The data set is classed as ADME, organism-based. More on the design: dose 5.26 mg/kg, route oral. A digest of the protocol: as §2
A short description of data set [8]: Tmax in Sprague-Dawley rat at 5.26 mg/kg, po. The data set is classed as ADME, organism-based. The settings on record: in vivo. More on the design: dose 5.26 mg/kg, route oral. A digest of the protocol:
as §2

Data set [9] concerns Rattus norvegicus. Briefly: MRT (0 to infinity) in Sprague-Dawley rat assessed as rhein at 10 mg/kg, po. It is filed as ADME, organism-based. More on the design: dose 10 mg/kg, route oral. Conditions: in vivo. In outline:
as §2

Data set [10] in a line: Half life in Sprague-Dawley rat at 5.26 mg/kg, po. It is filed as ADME, organism-based. Details: dose 5.26 mg/kg, route oral. The settings on record: in vivo. In outline: as §2
The subject of data set [11] is Rattus norvegicus. The data set can be described thus: MRT (0 to 9 hrs) in Sprague-Dawley rat assessed as rhein at 10 mg/kg, po. It is filed as ADME, organism-based. Details: dose 10 mg/kg, route oral. The settings on record: in vivo. A digest of the protocol: as §2
Data set [12] deals with Rattus norvegicus. The data set can be described thus: AUC (0 to infinity) in Sprague-Dawley rat assessed as rhein at 10 mg/kg, po. The data set is classed as ADME, organism-based, Plasma. More on the design: time infinity, dose 10 mg/kg, route oral. The settings on record: in vivo. A digest of the protocol: as §2
Data set [13] concerns Rattus norvegicus. Briefly: AUC (0 to 9 hrs) in Sprague-Dawley rat assessed as rhein at 10 mg/kg, po. More on the design: time < 9 hr, dose 10 mg/kg, route oral. It is filed as ADME, organism-based, Plasma. The settings on record: in vivo. In outline: as §2
Data set [14] has as its system Rattus norvegicus. Briefly: Cmax in Sprague-Dawley rat assessed as rhein at 10 mg/kg, po. It is filed as ADME, organism-based. More on the design: dose 10 mg/kg, route oral. The settings on record: in vivo. A digest of the protocol:
as §2

Data set [15] concerns Rattus norvegicus. The data set can be described thus: Tmax in Sprague-Dawley rat assessed as rhein at 10 mg/kg, po. The data set is classed as ADME, organism-based. Details: dose 10 mg/kg, route oral. The settings on record: in vivo. In outline:
as §2

The subject of data set [16] is Rattus norvegicus. The data set can be described thus: Half life in Sprague-Dawley rat assessed as rhein at 10 mg/kg, po. The data set is classed as ADME, organism-based. More on the design: dose 10 mg/kg, route oral. The settings on record: in vivo. A digest of the protocol: as §2
A short description of data set [17]: AUC (0 to infinity) in Sprague-Dawley rat at 5.26 mg/kg, po. The data set is classed as ADME, organism-based. Details: time infinity, dose 5.26 mg/kg, route oral. Conditions: plasma. A digest of the protocol:
as §2

Data set [18] can be described thus: MRT (0 to 9 hrs) in Sprague-Dawley rat at 5.26 mg/kg, po. It is filed as ADME, organism-based. Details: dose 5.26 mg/kg, route oral. The settings on record: in vivo. In outline:
as §2

Data set [19] in a line: MRT (0 to infinity) in Sprague-Dawley rat at 5.26 mg/kg, po. Conditions: in vivo. Details: dose 5.26 mg/kg, route oral. It is filed as ADME, organism-based. A digest of the protocol: as §2

Activity calls are given as the source filed them. The rule behind the calls is not given here.

In general, inhibition in vivo refers to the percentage by which the read-out fell short of the control. A word on the AUC(0-t): it is exposure summed from dosing to a finite time, without extrapolation to infinity. By Cmax is commonly meant the highest concentration seen after dosing. The Tmax is the time from dosing to the highest level. A word on the MRT: it is the average time that molecules of a dose stay in the body. For orientation: half-life means the time in which the quantity being followed falls by half. Usually AUC stands for concentration integrated over time. Broadly, the AUC(0-inf) is total exposure, with the tail of the curve extrapolated. As usually defined, the MRT last is the average time that molecules of a dose stay in the body. In general, MRT inf refers to a mean duration of stay, worked out from the concentration-time curve.

For `CC(C)Cc1ccc(C(C)C(=O)OCCOCCOCCOC(=O)c2cc(O)c3c(c2)C(=O)c2cccc(O)c2C3=O)cc1` (stereo not drawn), the inhibition in vivo at 200 µmol/kg in data set [1] turned out to be 33.9%. Also, the UI in [2] was found to be 5.8. In addition, the Drug metabolism entry in data set [3] and in data set [4] was “Active” each time. For the same molecule, the outcome in [5] was Active.
For `CC(=O)Oc1cccc2c1C(=O)c1c(OC(C)=O)cc(C(=O)OCCOC(=O)C(C)c3ccc(CC(C)C)cc3)cc1C2=O` (stereo not drawn), the inhibition in vivo at 200 µmol/kg in [1] turned out to be 35.2%. Also, the Drug metabolism entry in data set [3] and in data set [4] was “Active” each time. Moreover, the outcome in data set [5] was Active.
As to `CC(C)Cc1ccc(C(C)C(=O)O)cc1` (stereo not drawn) [IBUPROFEN], the inhibition in vivo at 200 µmol/kg in [1] is 32%. Besides, the UI in [2] was determined as 8.3. The Drug metabolism entry in data set [3] was “Active”. For the same molecule, the outcome in data set [5] was inactive.
Take `O=C(Cc1ccccc1Nc1c(Cl)cccc1Cl)OCCOC(=O)c1cc(O)c2c(c1)C(=O)c1cccc(O)c1C2=O`: the inhibition in vivo at 200 µmol/kg in data set [1] is 43.9%. Moreover, the Drug metabolism result in [3] and in [4] was “Active” in each case. In addition, the result in data set [5] was Active.
As for `CC(=O)Oc1cccc2c1C(=O)c1c(OC(C)=O)cc(C(=O)OCCOCCO)cc1C2=O`, the inhibition in vivo at 200 µmol/kg in data set [1] was 15%. For the same molecule, the Drug metabolism result in [3] and in data set [4] was “Active” throughout. Besides, the outcome in data set [5] was Active.
On to `CC(=O)Oc1cccc2c1C(=O)c1c(OC(C)=O)cc(C(=O)O)cc1C2=O` [DIACEREIN], for which, in [1], the inhibition in vivo at 200 µmol/kg was found to be 29.2%. Further, the result in [5] was Active.
Turning to `CC(=O)Oc1cccc2c1C(=O)c1c(OC(C)=O)cc(C(=O)OCCOCCOCCO)cc1C2=O`, the inhibition in vivo at 200 µmol/kg in [1] was 19.5%. The Drug metabolism entry in data set [3] and in [4] was “Active” throughout. In addition, in [5], the result was Active.
Turning to `O=C(O)Cc1ccccc1Nc1c(Cl)cccc1Cl` [DICLOFENAC], the inhibition in vivo at 200 µmol/kg in data set [1] amounted to 41.9%.
`CC(C)Cc1ccc(C(C)C(=O)OCCOC(=O)c2cc(O)c3c(c2)C(=O)c2cccc(O)c2C3=O)cc1` (stereo not drawn): the inhibition in vivo at 200 µmol/kg in [1] was 41.2%. In addition, in data set [2], the UI came to 5.8. For the same molecule, the Drug metabolism entry in data set [3] and in data set [4] was “Active” each time. Besides, the outcome in [5] was Active.
For the molecule `CC(=O)Oc1cccc2c1C(=O)c1c(OC(C)=O)cc(C(=O)OCCOCCOCCOC(=O)C(C)c3ccc(CC(C)C)cc3)cc1C2=O` (stereo not drawn), in [1], the inhibition in vivo at 200 µmol/kg was determined as 29.3%. In addition, the Drug metabolism entry in data set [3] and in data set [4] was “Active” each time. In addition, in [5], the result was Active.
As for `O=C(O)c1cc(O)c2c(c1)C(=O)c1cccc(O)c1C2=O` [RHEIN], in data set [6], the AUC(0-t) at 9 h worked out at 1170 ng·h/mL. Further, the Cmax in data set [7] is 432 ng/mL; in data set [14], 291 ng/mL. In addition, the figures for the Tmax in [8] and in data set [15] were 2.04 h and 2.917 h, respectively. For the same molecule, the MRT in [9] stood at 5.699 h; in [11], 4.291 h. Also, the half-life in [10] is 1.24 h. For the same molecule, the AUC worked out at 1394 ng·h/mL in [12] and 1178 ng·h/mL in [13]. Further, the t1/2 in data set [16] is 2.771 h. Also, in data set [4], the Drug metabolism entry is listed as “Active”. Moreover, the outcome in data set [5] was Active. Also, the AUC(0-inf) in [17] is 1380 ng·h/mL. In [18], this molecule came in with an MRT last of 2.92 h. The MRT inf in [19] amounted to 3.78 h.

The values are drawn from ChEMBL document CHEMBL2062385, “Bone-targeting glycol and NSAIDS ester prodrugs of rhein: synthesis, hydroxyapatite affinity, stability, anti-inflammatory, ulcerogenicity index and pharmacokinetics studies” (Eur J Med Chem, 2012).
